Assay results taken from the array DNA melting data of Ke et al. (doi:10.1101/2024.01.08.574731).

Tests used:
[1] = folding enthalpy; higher = less favourable; fluorescence melt of hairpins on a sequencing array, two-state fit; settings: sodium 0.088 M
Outline: (§1)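 With Cy3 and quencher oligos annealed, library hairpins on a sequenced MiSeq flow cell were imaged for Cy3 fluorescence in 50 mM Na-HEPES pH 8.0, 25 mM NaCl, in 2.5 °C steps up to 60 °C. Melting temperature and folding enthalpy were derived from bootstrapped two-state fits of signals normalised to pre-quench Cy3 and to control constructs. Four replicates were combined by inverse variance, with fitted temperatures raised by 9.35 °C to match UV melts.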

[2] = melting temperature; fluorescence melt of hairpins on a sequencing array, two-state fit, raised by 9.35 °C to match UV melts; settings: sodium 0.088 M
Outline: as §1

Row | Sequence | folding enthalpy [1] [kcal/mol] | Tm [2] [°C]
1 | GCACAGCGAAAGCTCCGC ((..(((....)))..)) | -9.89 | 28.1
2 | GCACAGCGAAAGCTTCGC ((..(((....)))..)) | -12.4 | 39.8
3 | GCACAGGAAACTGTGC ((((((....)))))) | -36.1 | 67
4 | GCACAGGGAAACCCGTGC ((((.((....)).)))) | -36.8 | 55.4
5 | GCACAGGGAAACCTACGC ((..(((....)))..)) | -15.8 | 34.9
6 | GCACAGGGAAACCTATGC (((.(((....))).))) | -24.2 | 37.1
7 | GCACAGGGAAACCTGCAC (..((((....))))..) | -10.3 | 28.4
8 | GCACAGTCGAAAGACTGC (((..(((....)))))) | -8.86 | 39.3
9 | GCACATCGAAAGATCTGC (((.(((....))).))) | -28.3 | 36
10 | GCACATGGAAACATGCAC (..((((....))))..) | -15.2 | 28.2
11 | GCACATGGAAACATGCGC ((.((((....)))).)) | -48.8 | 49.9
12 | GCACCACGAAAGTGATGC (((.(((....))).))) | -36.5 | 55.7
13 | GCACCACGAAAGTGTGC (((.(((....)))))) | -34.6 | 58.6
14 | GCACCACGAAAGTGTTGC (((.(((....))).))) | -35.9 | 52.6
15 | GCACCAGGAAACCGGTGC (((((.(....).))))) | -42.4 | 58.3
16 | GCACCAGGAAACTGGCGC ((.((((....)))).)) | -41.4 | 55.6
17 | GCACCATCGAAAGATTGC (((..(((....)))))) | -20 | 29.1
18 | GCACCCGAAAGGGCCTGC ((((((....)))..))) | -13.4 | 34.5
19 | GCACCCTCGAAAGAGTGC (((..(((....)))))) | -23.1 | 41.6
20 | GCACCGCGAAAGCACTGC (((..((....))..))) | -8.63 | 31.2
21 | GCACCGCGAAAGCGGAGC ((.((((....)))).)) | -16.4 | 69
22 | GCACCGCGAAAGCGTCGC ((..(((....)))..)) | -12.8 | 41.2
23 | GCACCGGCGAAAGCCTGC (((..(((....)))))) | -12.6 | 39.1

Row | Sequence | folding enthalpy [1] [kcal/mol] | Tm [2] [°C]
24 | GCACCGGGAAACCGACGC ((..(((....)))..)) | -24.1 | 38
25 | GCACCGGGAAACCGGCAC (..((((....))))..) | -8.06 | 28.3
26 | GCACCTCCGAAAGGATGC (((..(((....)))))) | -21.9 | 36.5
27 | GCACCTGGAAACAGGTAC (.(((((....))))).) | -13.2 | 40.9
28 | GCACGACGAAAGTCTTGC (((.(((....))).))) | -35.8 | 53.7
29 | GCACGCACGAAAGTGTGC (((..(((....)))))) | -23.2 | 52.6
30 | GCACGCGAAAGCGACTGC ((((((....)))..))) | -12.6 | 43.8
31 | GCACGCGAAAGCGATTGC ((((((....)))..))) | -14.2 | 45.9
32 | GCACGCGAAAGCGTCTGC ((((((....)))..))) | -11.1 | 47.4
33 | GCACGCGGAAACGCGCAC (..((((....))))..) | -7.82 | 31.1
34 | GCACGCGGAAACGCGCGC ((.((((....)))).)) | -23.5 | 68.5
35 | GCACGGCCGAAAGGCTGC (((..(((....)))))) | -10 | 45.1
36 | GCACGGCGAAAGCAGCGC ((.(.((....)).).)) | -21.1 | 57.2
37 | GCACGGCGAAAGCATTGC (((..((....))..))) | -16.6 | 39.9
38 | GCACGGCGAAAGCCACGC ((..(((....)))..)) | -19.1 | 54.9
39 | GCACGGCGAAAGCCAGGC ((..(((....)))..)) | -14.9 | 55
40 | GCACGGCGAAAGCCCGGC ((..(((....)))..)) | -15.4 | 50.1
41 | GCACGGCGAAAGCCTGGC ((..(((....)))..)) | -15.2 | 51.7
42 | GCACGGCGAAAGCGATGC (((..((....))..))) | -18.2 | 47.2
43 | GCACGGGCGAAAGCCTGC (((..(((....)))))) | -12.7 | 45.2
44 | GCACGGGGAAACCCATGC (((.(((....))).))) | -29.5 | 47
45 | GCACGGGGAAACCCGCGC ((.((((....)))).)) | -36.1 | 58.4
46 | GCACGGGGAAACCCGTAC (.(((((....))))).) | -13.2 | 41.7

Row | Sequence | folding enthalpy [1] [kcal/mol] | Tm [2] [°C]
47 | GCACGTCGAAAGACTGC (((.(((....)))))) | -27.5 | 56.5
48 | GCACGTGGAAACACACGC ((..(((....)))..)) | -21.3 | 37.8
49 | GCACGTGGAAACACATGC (((.(((....))).))) | -31.9 | 45.1
50 | GCACGTGGAAACACGTAC (.(((((....))))).) | -14.2 | 44.1
51 | GCACTACGAAAGTACTGC (((.(((....))).))) | -26.9 | 37.6
52 | GCACTCACGAAAGTGTGC (((..(((....)))))) | -23 | 48.7
53 | GCACTCGAAAGAGACTGC ((((((....)))..))) | -17 | 34.6
54 | GCACTCGAAAGAGCCTGC ((((((....)))..))) | -12.9 | 27.8
55 | GCACTCGAAAGAGGTGC ((((((....))).))) | -29.1 | 54.4
56 | GCACTCGAAAGAGTCTGC ((((((....)))..))) | -19.2 | 40.1
57 | GCACTCGAAAGAGTGTGC ((((((....)))..))) | -20.1 | 63.8
58 | GCACTCGGAAACGGGTGC ((((.((....)).)))) | -51.6 | 59.5
59 | GCACTGCGAAAGCAAGGC ((..(((....)))..)) | -17.8 | 47.5
60 | GCACTGCGAAAGCATAGC ((..(((....)))..)) | -15.3 | 35.6
61 | GCACTGCGAAAGCATGGC ((..(((....)))..)) | -17.4 | 44.8
62 | GCACTGCGAAAGCCTTGC (((..((....))..))) | -21.9 | 36.6
63 | GCACTGCGAAAGCTGAGC ((.(.((....)).).)) | -20.5 | 49.2
64 | GCACTGCGAAAGCTGCGC ((.(.((....)).).)) | -22.5 | 57.1
65 | GCACTGGAAACAGTGC ((((((....)))))) | -38.3 | 65.2
66 | GCACTGGCGAAAGCCTGC (((..(((....)))))) | -12.1 | 44.3
67 | GCACTTACGAAAGTATGC (((..(((....)))))) | -18.1 | 30.3
68 | GCACTTCGAAAGAATGC (((.(((....)))))) | -31.2 | 41.5
69 | GCACTTGCGAAAGCATGC (((..(((....)))))) | -10.8 | 38.6

Row | Sequence | folding enthalpy [1] [kcal/mol] | Tm [2] [°C]
70 | GCACTTGGAAACGAGTGC (((((.(....).))))) | -54.9 | 54.1
71 | GCAGAACGAAAGTTTTGC (((.(((....))).))) | -40.9 | 52.1
72 | GCAGAAGGAAACTTTTGC (((.(((....))).))) | -31.2 | 37
73 | GCAGAATCGAAAGATTGC (((..(((....)))))) | -21.1 | 34.6
74 | GCAGACACGAAAGTGTGC (((..(((....)))))) | -15.3 | 46.8
75 | GCAGACGAAAGTCACTGC ((((((....)))..))) | -18.6 | 39.5
76 | GCAGACGAAAGTCCTTGC ((((((....)))..))) | -12.3 | 32.5
77 | GCAGACGAAAGTCTTTGC ((((((....)))..))) | -14.4 | 37.1
78 | GCAGACGGAAACACCTGC ((((..(....)..)))) | -18.1 | 28.6
79 | GCAGAGAAATCTGC (((((....))))) | -23.1 | 50.6
80 | GCAGAGCGAAAGCACCGC ((.(.((....)).).)) | -14.2 | 45.4
81 | GCAGAGCGAAAGCACGGC ((.(.((....)).).)) | -20.9 | 55.1
82 | GCAGAGCGAAAGCATTGC (((..((....))..))) | -17.3 | 49.9
83 | GCAGAGCGAAAGCCGTGC (((..((....))..))) | -16.4 | 42.1
84 | GCAGAGCGAAAGCGTTGC (((..((....))..))) | -19.4 | 62
85 | GCAGAGCGAAAGCTAGGC ((..(((....)))..)) | -16.4 | 50.7
86 | GCAGAGTCGAAAGACTGC (((..(((....)))))) | -16.7 | 48.7
87 | GCAGATACGAAAGTATGC (((..(((....)))))) | -22.3 | 36.5
88 | GCAGATCGAAAGATATGC (((.(((....))).))) | -36.7 | 54.7
89 | GCAGATGAAAATCTGC ((((((....)))))) | -39 | 59.9
90 | GCAGATGGAAACATCTAC (.(((((....))))).) | -19.1 | 34.7
91 | GCAGATGGAAACATCTGC (((((((....))))))) | -37.5 | 67.1
